Test results reported in ChEMBL document CHEMBL1138560, “Synthesis of amidine and amide derivatives and their evaluation for anti-inflammatory and analgesic activities” (2009).

What was measured:
Mus musculus = assay: Analgesic activity against acetic acid-induced writhes in mouse at 50 mg/kg, po administered 30 mins before acetic acid challenge measured for 60 mins; assay type: functional
In short: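 Mice of both sexes, 20–30 g, non-pregnant, groups of five; oral test dose given 30 min before 0.25 ml/mouse of 0.5% acetic acid; writhes counted over the following 60 min; group mean writhes expressed as percent decrease versus untreated control group of five mice.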

Rattus norvegicus = assay: Antiinflammatory activity against carrageenan-induced paw edema in Charles Foster albino rat at 50 mg/kg, po administered 30 mins before carrageenan challenge measured after 1 to 3 hrs; assay type: functional
In short: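 Groups of five rats, both sexes, 120–160 g, pregnant females excluded; 30 min after oral dose, 0.20 ml of 1% fresh carrageenan in 0.9% NaCl injected into hind-paw plantar aponeurosis; paw volume by water plethysmometer before and 1–3 h after; % inhibition = [1 − Dt/Dc] × 100 versus carrageenan-only control group of five.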

| SMILES | Activity (Mus musculus) [%] | Activity (Rattus norvegicus) [%] |
| --- | --- | --- |
| COc1ccc(-n2c(-c3ccccc3)cs/c2=N\C(=O)c2cc(=O)[nH]c(=O)[nH]2)cc1 | 8 | 9 |
| CC(C)Cc1ccc(C(C)C(=O)O)cc1 (stereo unspecified) [IBUPROFEN] | 50 | 39 |
| O=C(CC1NC(=O)NC1=O)/N=c1\scc(-c2ccccc2)n1-c1ccc(Cl)cc1 (stereo unspecified) | 0 | 10 |
| O=C(CC1NC(=O)NC1=O)/N=c1\scc(-c2ccccc2)n1-c1ccc([N+](=O)[O-])cc1 (stereo unspecified) |  | 34 |
| O=C(CC1NC(=O)NC1=O)/N=c1\scc(-c2ccccc2)n1-c1ccccc1[N+](=O)[O-] (stereo unspecified) |  | 17 |
| N=C(/N=c1\scc(-c2ccccc2)n1-c1ccccc1[N+](=O)[O-])c1ccccn1 |  | 49 |
| N=C(/N=c1\scc(-c2ccccc2)n1-c1ccc([N+](=O)[O-])cc1)c1ccccn1 | 18 | 26 |
| CC(=O)c1ccc(-n2c(-c3ccccc3)cs/c2=N\C(=O)c2cc(=O)[nH]c(=O)[nH]2)cc1 | 8 | 12 |
| CC(=O)c1ccc(-n2c(-c3ccccc3)cs/c2=N\C(=N)c2ccccn2)cc1 | 25 | 20 |
| COc1ccccc1-n1c(-c2ccccc2)cs/c1=N\C(=N)c1ccccn1 |  | 23 |
| Cc1ccccc1-n1c(-c2ccccc2)cs/c1=N\C(=N)c1ccccn1 | 50 | 0 |
| N=C(/N=c1\scc(-c2ccc(Br)cc2)n1-c1ccc2ccccc2c1)c1ccccn1 | 40 | 0 |
| CC(=O)Oc1ccccc1C(=O)O [ASPIRIN] |  | 43 |
| COc1ccc(-n2c(-c3ccccc3)cs/c2=N\C(=N)c2ccccn2)cc1 | 12 | 17 |
| COc1ccc(-c2cs/c(=N\C(=O)c3cc(=O)[nH]c(=O)[nH]3)n2-c2ccc([N+](=O)[O-])cc2)cc1 | 10 | 15 |
| N=C(/N=c1\scc(-c2ccccc2)n1-c1ccc(Cl)cc1)c1ccccn1 | 12 | 17 |
| CCOc1ccc(-c2cs/c(=N\C(=N)c3ccccn3)n2-c2ccccc2)cc1 | 50 | 0 |
| O=C(/N=c1\scc(-c2ccccc2)n1-c1ccccc1[N+](=O)[O-])c1cc(=O)[nH]c(=O)[nH]1 |  | 25 |
| O=C(/N=c1\scc(-c2ccccc2)n1-c1ccc(Cl)cc1)c1cc(=O)[nH]c(=O)[nH]1 |  | 2 |
